For 71 compounds, cytotoxicity results are on record in ChEMBL document CHEMBL4513216, “Probing the Open Global Health Chemical Diversity Library for Multistage-Active Starting Points for Next-Generation Antimalarials” (ACS Infect Dis, 2020).

Each structure is given as a SMILES string.

The data set in a line: Toxicity liver stage against HepG2, at 10uM. It counts as cell-based. The arrangement: test concentration 10 uM, cell line HepG2-A16-CD81EGFP. The conditions noted are these: human, HepG2-A16-CD81EGFP cells; read-out: INHIBITION
The method in brief:
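Uninfected HepG2-A16-CD81EGFP cells, 3 × 10^3 per well, 1536-well, plated on prespotted compound at 10 μM final, parasite-free screening media added to match infected plates; puromycin 10 μM positive, DMSO 0.5% negative; run in parallel with 48 h PbLuc assay at 37 °C, 5% CO2; viability by CellTiter-Glo luminescence, normalized to controls.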
Regarding `Cc1ccc(C(O)CNC(=O)CCCc2ccccn2)o1` (stereo unspecified), the cytotoxicity at 10 µM came to 0.166%.

On to `COC(=O)c1oc(CNC(C)(C)c2ccc3c(c2)OCCO3)cc1C`, for which the cytotoxicity at 10 µM amounted to 5.36%. For `CC(C(=O)N1CCN(c2ccc(F)cc2)CC1)n1cc(Br)cn1` (stereo unspecified) the value was 9.35%. For `NC(=O)N1CCCC1COC(=O)c1ccc(F)cc1Br` (stereo unspecified) the value was 0.616%; for `COc1ccc(C(C(=O)O)N(C)CCN2CCOCC2)c(C)c1` (stereo unspecified), 2.66%; for `CNC(=O)c1cc(-n2ccnc2-c2cnc(N(C)C)nc2)ccc1OC`, -6.91%. On to `CC(C)(C)n1cc(C2=CCN(CCN3CCCCCC3)CC2)cn1`, for which the cytotoxicity at 10 µM is -0.481%. For `CN(CCC1CCOCC1)C(=O)C1CCC(=O)N(Cc2ccccn2)C1` (stereo unspecified) the value was -2.06%; for `Cc1ccc(CNC(=O)CN2CCN(CCO)CC2)s1`, 9.03%; for `COc1cccc(-n2nnc(C(=O)N3CCC(C(N)=O)CC3)c2C)c1`, -6.66%. `COc1cc(F)ccc1N(C)Cc1ccncc1`: the cytotoxicity at 10 µM was -3.64%.

On to `Cc1noc(Cl)c1CC(=O)N1CCC(Nc2cccnn2)CC1`, for which the cytotoxicity at 10 µM was -4.72%. The figure for `CCCc1nc(N2CCC(CCO)CC2)c2cnn(C)c2n1` is 2.28%; for `Cn1c(=O)c2c(n3ncnc13)NC(=O)CC2c1cccc(F)c1` (stereo unspecified) it is 2.05%. With `O=C(Nc1ccc(F)cc1)N(CCC(F)(F)F)C[C@H](O)CO`, the cytotoxicity at 10 µM is -7.8%. As for `Fc1cccc(-c2nc(CN3CCOC(Cn4cccn4)C3)co2)c1` (stereo unspecified), the cytotoxicity at 10 µM was -5.6%.

For the compound `Cc1cccc(-n2c(C)cc(C(=O)NS(C)(=O)=O)c2C)c1`, the cytotoxicity at 10 µM is -4.08%. On to `COc1cccc(OC)c1OCCn1c(C)c(C)oc1=O`, for which the cytotoxicity at 10 µM came to 9.61%. For `c1cncc(C[C@H]2[C@H](N3CCOCC3)CCN2Cc2nccs2)c1` the value was 8.82%; for `CN(C)C(=O)c1n[nH]c2c1CN(CC1CCCCC1)C2`, 2.86%; for `CN(CCCOc1ccccc1Cl)C(=O)CN1CCCCCC1=O`, -9.63%. Take `CCc1noc(C(C)N(C)CC(=O)Nc2ccc(C)cc2)n1` (stereo unspecified): the cytotoxicity at 10 µM is -6.42%. Take `Cn1ccc(C(=O)Nc2nccn2Cc2ccccc2Cl)cc1=O`: the cytotoxicity at 10 µM is -1.92%. In the case of `CCc1nccn1-c1cccc(C2CCCN2)n1` (stereo unspecified), the cytotoxicity at 10 µM is -5.77%. The figure for `CC(C)n1cnc(C2CN(C)c3ccc(C(=O)NC4CCCC4)cc32)n1` (stereo unspecified) is 10.4%.

Consider `CN1CC[C@]2(CN(Cc3nccs3)C[C@H]2c2ccccc2)C1=O`, for which the cytotoxicity at 10 µM is 10.8%.

On to `Cc1nc2cc(C(=O)N(CCN(C)C)CCN(C)C)ccc2n1C`, for which the cytotoxicity at 10 µM is -9.01%. For the compound `Cc1ccc(-c2ccc(Cl)nn2)cc1S(=O)(=O)N1CCOCC1`, the cytotoxicity at 10 µM is -4.26%. For `Cc1cc(C(=O)N2CC[C@@H]3CO[C@@H](CN4CCCC4)[C@@H]3C2)no1` the value was 7.61%; for `Cc1c(CN2CCCC2(C)C(=O)N2CCOCC2)cnn1C` (stereo unspecified), -6.29%. Regarding `CC(C)(C)C(=O)NCCCC(=O)NC(C)(C)c1ccc2c(c1)OCO2`, the cytotoxicity at 10 µM was found to be 12.1%.

Turning to `Cc1cnc(N2CCC3(CC2)COCCN(C(C)C)C3)nc1`, the cytotoxicity at 10 µM is -121%. Take `Cc1ccc(NC(=O)[C@@H]2C[C@H](C(=O)O)CN(Cc3sccc3C)C2)cn1`: the cytotoxicity at 10 µM is 11%. For `c1cc2nc(C3CCN(CC4CC4)CC3)nn2cc1N1CCCC1`, the cytotoxicity at 10 µM was -8.13%. The figure for `Cc1nc2n(n1)CC(NCc1cc(Cl)c3c(c1)OCCO3)CC2` (stereo unspecified) is -6.14%; for `CS(=O)(=O)NCCN(CCCO)C1CCc2ccccc21` (stereo unspecified) it is 3.09%. The figure for `COc1ncc(CN2CCCC(c3[nH]ncc3S(C)(=O)=O)C2)cn1` (stereo unspecified) is 7.24%; for `CC(c1ccc(F)cc1)n1ccnc1-c1cc2n(n1)CCCNC2` (stereo unspecified) it is 2.36%; for `Cc1ccc(OC2(C(=O)O)CCN(C(=O)c3nc(C)oc3C)CC2)cn1` it is -9.41%. As for `CC(C)NC(=O)CCNC(=O)c1cc(F)ccc1NS(C)(=O)=O`, the cytotoxicity at 10 µM was -4.24%.

With `O=C1CNc2ncnc(Nc3cnn(Cc4ccc(F)cc4)c3)c2N1`, the cytotoxicity at 10 µM came out at 6.85%. Take `O=C(CCc1cccnc1)N1CCCCC1c1ccn2ccnc2n1` (stereo unspecified): the cytotoxicity at 10 µM is -4.28%. `Cn1ccnc1CN1CCCN(C(=O)C2(C#N)CCCCC2)CC1`: the cytotoxicity at 10 µM was -2.84%. The figure for `CC1(C2CCN(CCCC(=O)O)CC2)CN(Cc2ccccc2)C(=O)O1` (stereo unspecified) is -21.9%; for `COc1ccnc(N2CCN(C(=O)c3csc(C)n3)CC2)n1` it is 0.313%. The figure for `CCc1noc(CS(=O)(=O)CC(=O)N2c3ccccc3CC2C)n1` (stereo unspecified) is 7.07%.

Consider `Cn1cnc2c1C(COCC1CCOCC1)CN(C(=O)C1CC=CC1)C2` (stereo unspecified), for which the cytotoxicity at 10 µM is -75.5%. For `Cc1cccc(C(=O)N2C[C@@H]3C(CC(=O)NC(C)C)[C@@H]3C2)n1` (stereo partly specified), the cytotoxicity at 10 µM is -3.69%. Consider `CN(C)C(=O)c1ccc2c(c1)N(C)C(CC(=O)NCCOCCO)CO2` (stereo unspecified), for which the cytotoxicity at 10 µM is -7.96%. For `CC(CCc1ccccc1F)C(=O)NS(=O)(=O)N(C)C(C)C` (stereo unspecified), the cytotoxicity at 10 µM was 10.6%. For `Cc1cccc(C(=O)N2CCC3(CC2)CC(c2cnn(C)c2)CO3)c1` (stereo unspecified) the value was -78.7%; for `CNC(=O)c1cn[nH]c1C1CCCN1c1nc(C)cc(C)n1` (stereo unspecified), 2.81%; for `O=C(C1CCOCC1)N1C[C@H](OCc2cccnc2)[C@H]2COC[C@H]21`, 1.99%. For the compound `OCCNc1nccc(-c2c[nH]nc2-c2ccncc2)n1`, the cytotoxicity at 10 µM was -9.52%. With `COc1ccc(C(=O)Nc2ccccc2-c2ccc(=O)n(C)n2)cc1`, the cytotoxicity at 10 µM was 2.11%. For `CC(C1CCN(Cc2ccc(N(C)C)nc2)CC1)N(C)C` (stereo unspecified), the cytotoxicity at 10 µM is -1.75%. Consider `CCOCCCNc1cc(C)nn2cnnc12`, for which the cytotoxicity at 10 µM came to 2.21%. Consider `Cc1nc(CNC(=O)NCC(O)c2ccc(F)cc2F)cs1` (stereo unspecified), for which the cytotoxicity at 10 µM is 6.5%. The figure for `COCC(=O)N1CCC2(CC1)COC(COCc1ccccn1)C2` (stereo unspecified) is -128%; for `O=C1CCSCC(C(=O)N2CCN(C3CCCCC3)CC2)N1` (stereo unspecified) it is -18.7%; for `CCc1cc(=O)[nH]c2nnc(SCC(=O)OC)n12` it is -16.6%. For the compound `COCCN(Cc1ccc(F)cc1Cl)C(=O)c1cnn(C)c1C`, the cytotoxicity at 10 µM came out at 12.8%. Consider `CC(C)C(Sc1nnc(C2CC2)n1C1CC1)C(=O)NCc1cccnc1` (stereo unspecified), for which the cytotoxicity at 10 µM is -11.2%. In the case of `CC(=O)N[C@@H]1Cc2ccccc2[C@H]1Nc1cc(C2CC2)ncn1`, the cytotoxicity at 10 µM is -45.2%.

Turning to `CC(C)C(=O)Nc1ccc(C(O)Cn2nc(-c3cccs3)oc2=O)cc1` (stereo unspecified), the cytotoxicity at 10 µM was -5.31%.

Turning to `c1ccc(CNC[C@H]2COCc3nc4cccnc4n32)cc1`, the cytotoxicity at 10 µM is -1.84%. Regarding `O=C(NCC1(O)COCCN(Cc2ccc(O)cc2)C1)c1cnccn1` (stereo unspecified), the cytotoxicity at 10 µM is -12.8%.

As to `CN(C)Cc1cc(CC2(NCc3ccccc3Cl)COC2)no1`, the cytotoxicity at 10 µM is 4.14%. For `Cc1nc(CN(C)C2CCN(CC3CCCCC3)C2)no1` (stereo unspecified), the cytotoxicity at 10 µM was -7.49%.

Take `Cc1csc(CNC(=O)NC2CCCc3c2cnn3CCO)n1` (stereo unspecified): the cytotoxicity at 10 µM stood at 13.7%. For `COC1CCN(C(=O)C2CC(=O)N(c3ccccc3Br)C2)CC1` (stereo unspecified) the value was -3.57%.
